The source made the active and inactive calls.
How the values were obtained:
[1] = Drug degradation in human liver microsomes at 1 uM measured over 60 mins by LC-MS/MS analysis; assay type: ADME, Microsome; settings: read-out: Drug degradation
Procedure, shortened: (§1)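 Human or rat liver microsomes (0.4 mg/mL protein final) in 0.1 M phosphate buffer pH 7.4 with 1 μM compound at 37°C. Reaction started with an NADPH-regenerating system plus MgCl2. Samples were quenched with ice-cold acetonitrile at time points over 60 min. Remaining parent was measured by LC-MS, and the first-order depletion rate constant came from an exponential decay fit.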

[2] = Degradation half life in rat liver microsomes at 1 uM by LC-MS/MS analysis; assay type: ADME, Microsome; procedure, shortened: as §1
[3] = Degradation half life in rat plasma at 1000 ng/ml by LC-MS/MS analysis; assay type: ADME, cell-free
Procedure, shortened: (§2)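 Pooled human plasma (3 donors) or pooled male Sprague-Dawley rat plasma, thawed at 37°C. Spiked to a nominal 1000 ng/mL final (0.2% DMSO, 0.4% acetonitrile final) and incubated at 37°C. Aliquots were snap-frozen at time points over 4 h (n=3 per time point). Quantified by LC-MS against a same-species blank-plasma calibration with a leucine enkephalin internal standard.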

[4] = Drug degradation in human plasma at 1000 ng/ml measured over 240 mins by LC-MS/MS analysis; assay type: ADME, cell-free; settings: read-out: Drug degradation; procedure, shortened: as §2
[5] = biological target: T1, Sodium- and chloride-dependent glycine transporter 2 (Homo sapiens) (UniProt Q9Y345); assay: Inhibition of recombinant human GlyT2a expressed in Xenopus laevis oocytes assessed as reduction in channel current at 30 nM by two-electrode voltage clamp electrophysiology; assay type: cell-based
T1 sequence (whole entry): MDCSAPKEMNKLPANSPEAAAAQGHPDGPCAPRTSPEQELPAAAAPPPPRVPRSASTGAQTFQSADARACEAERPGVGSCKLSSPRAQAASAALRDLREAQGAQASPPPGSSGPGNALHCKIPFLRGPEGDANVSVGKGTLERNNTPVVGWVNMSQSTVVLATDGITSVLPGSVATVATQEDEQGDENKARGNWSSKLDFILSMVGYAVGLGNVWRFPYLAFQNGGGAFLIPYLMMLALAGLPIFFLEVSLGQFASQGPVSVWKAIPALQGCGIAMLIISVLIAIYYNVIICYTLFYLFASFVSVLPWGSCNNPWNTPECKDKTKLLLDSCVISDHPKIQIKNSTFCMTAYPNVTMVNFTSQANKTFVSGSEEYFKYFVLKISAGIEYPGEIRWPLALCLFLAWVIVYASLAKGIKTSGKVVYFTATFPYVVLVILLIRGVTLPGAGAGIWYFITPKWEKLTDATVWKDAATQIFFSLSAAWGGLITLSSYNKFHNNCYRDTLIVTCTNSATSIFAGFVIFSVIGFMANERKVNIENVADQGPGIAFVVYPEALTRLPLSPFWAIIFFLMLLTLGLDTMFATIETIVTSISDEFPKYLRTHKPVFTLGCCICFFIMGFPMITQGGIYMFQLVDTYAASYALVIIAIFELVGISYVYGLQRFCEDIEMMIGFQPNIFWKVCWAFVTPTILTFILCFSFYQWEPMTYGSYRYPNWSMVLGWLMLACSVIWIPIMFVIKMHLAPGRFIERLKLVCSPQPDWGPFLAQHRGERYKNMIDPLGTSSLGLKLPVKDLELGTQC
Procedure, shortened: (§3)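 GlyT2-expressing oocytes under two-electrode voltage clamp at -60 mV. Glycine concentration responses were run first without inhibitor, then after 2 min pre-application of inhibitor (10 nM, 30 nM or 1 μM) in ND96, followed by increasing glycine. Plateau currents were normalised to each cell's Imax at 300 μM glycine without inhibitor. ANOVA was applied to EC50 and Imax.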

[6] = biological target: T1, Sodium- and chloride-dependent glycine transporter 2 (Homo sapiens); assay: Inhibition of recombinant human GlyT2a expressed in Xenopus laevis oocytes assessed as reduction in channel current at 10 nM by two-electrode voltage clamp electrophysiology; assay type: cell-based; procedure, shortened: as §3
[7] = biological target: T2, Sodium- and chloride-dependent glycine transporter 1 (Homo sapiens) (UniProt P48067); assay: Inhibition of recombinant human GlyT1b expressed in Xenopus laevis oocytes assessed as reduction in [3H]glycine uptake at 0.1 to 1 uM pretreated for 2 mins followed by [3H]glycine addition and measured after 30 mins by scintillation counting method; assay type: cell-based
T2 sequence (whole entry): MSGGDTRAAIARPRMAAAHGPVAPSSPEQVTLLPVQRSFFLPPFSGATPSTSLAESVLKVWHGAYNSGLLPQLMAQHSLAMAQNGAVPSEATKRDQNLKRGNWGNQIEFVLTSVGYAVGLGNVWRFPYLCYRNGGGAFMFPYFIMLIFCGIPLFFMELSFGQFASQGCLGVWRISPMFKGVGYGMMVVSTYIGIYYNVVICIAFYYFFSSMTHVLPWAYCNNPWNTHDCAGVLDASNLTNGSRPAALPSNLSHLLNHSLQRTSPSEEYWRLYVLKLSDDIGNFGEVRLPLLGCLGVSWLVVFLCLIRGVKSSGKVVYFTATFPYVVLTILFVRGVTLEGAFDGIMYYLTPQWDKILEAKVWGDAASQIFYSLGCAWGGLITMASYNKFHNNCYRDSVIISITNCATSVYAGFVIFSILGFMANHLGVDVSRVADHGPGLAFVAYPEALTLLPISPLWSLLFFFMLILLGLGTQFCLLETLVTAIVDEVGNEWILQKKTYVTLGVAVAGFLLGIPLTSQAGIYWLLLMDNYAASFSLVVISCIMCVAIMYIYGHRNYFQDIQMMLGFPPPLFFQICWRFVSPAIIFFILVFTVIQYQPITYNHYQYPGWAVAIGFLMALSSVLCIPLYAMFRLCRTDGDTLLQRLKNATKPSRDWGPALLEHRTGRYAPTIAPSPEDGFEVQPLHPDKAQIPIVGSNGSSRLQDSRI

[8] = biological target: T3, Sodium- and chloride-dependent glycine transporter 1 (Homo sapiens, UniProt P48067); assay: Inhibition of recombinant human GlyT1b expressed in Xenopus laevis oocytes assessed as reduction in channel current by two-electrode voltage clamp electrophysiology; assay type: cell-based
T3 sequence (P48067 whole entry): T2 sequence (whole entry)

[9] = biological target: T4, Sodium- and chloride-dependent glycine transporter 2 (Homo sapiens, UniProt Q9Y345); assay: Inhibition of recombinant human GlyT2a expressed in Xenopus laevis oocytes assessed as reduction in channel current by two-electrode voltage clamp electrophysiology; assay type: cell-based
T4 sequence (Q9Y345 whole entry): T1 sequence (whole entry)

[10] = biological target: T1, Sodium- and chloride-dependent glycine transporter 2 (Homo sapiens); assay: Inhibition of recombinant human GlyT2a expressed in Xenopus laevis oocytes assessed as reduction in channel current by two-electrode voltage clamp electrophysiology relative to control; assay type: cell-based
[11] = biological target: T1, Sodium- and chloride-dependent glycine transporter 2 (Homo sapiens); assay: Inhibition of recombinant human GlyT2a expressed in Xenopus laevis oocytes assessed as reduction in channel current at 1 uM by two-electrode voltage clamp electrophysiology; assay type: cell-based; procedure, shortened: as §3
[12] = test system: GlyT2 (Homo sapiens); assay: Inhibition of recombinant human GlyT2a expressed in expressed in Xenopus laevis oocytes assessed as reduction in [3H]glycine uptake at 0.1 to 1 uM pretreated for 2 mins followed by [3H]glycine addition and measured after 30 mins by scintillation counting method
[13] = test system: Rattus norvegicus; assay: Analgesic activity in Sprague-Dawley rat model of neuropathic pain assessed as reduction in allodynia at 30 mg/kg, ip administered as single dose measured after 90 mins post injection; assay type: functional, organism-based
Procedure, shortened: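 Male Sprague-Dawley rats were tested 14 days after nerve-constriction surgery. Mechanical paw withdrawal threshold was measured with von Frey filaments (0.4–15.1 g) by the up-down method, bounded at 0.2 and 15 g. Rats got a single ip injection with vehicle of 1% DMSO, 10% Solutol HS15 in 0.9% saline. Testing ran at 15–360 min post-injection with Bonferroni comparisons against vehicle.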

[14] = Toxicity in Sprague-Dawley rat model of neuropathic pain assessed as induction of abdominal pain rat 30 mg/kg, ip administered as single dose measured up to 60 mins post injection; assay type: organism-based; settings: in vivo, 1 h
Procedure, shortened: (§4)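 Male Sprague-Dawley rats underwent chronic nerve constriction surgery, and neuropathic pain developed over 14 days. Rats were housed in groups of 4 and acclimatised to test chambers. Single ip injection of drug or vehicle (1% DMSO, 10% Solutol HS15 in 0.9% saline). Adverse behaviours were scored over the post-injection period alongside von Frey testing, with vehicle as comparison.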

[15] = Toxicity in Sprague-Dawley rat model of neuropathic pain assessed as induction of writhing behaviour rat 30 mg/kg, ip administered as single dose measured up to 60 mins post injection; assay type: organism-based; settings: in vivo, 1 h; procedure, shortened: as §4
[16] = Toxicity in Sprague-Dawley rat model of neuropathic pain assessed as induction of recumbent behaviour rat 30 mg/kg, ip administered as single dose measured up to 60 mins post injection; assay type: organism-based; settings: in vivo, 1 h; procedure, shortened: as §4
[17] = biological target: T1, Sodium- and chloride-dependent glycine transporter 2 (Homo sapiens); assay: Slow reversible inhibition of recombinant human GlyT2a expressed in Xenopus laevis oocytes assessed as recovery of transport current at IC50 followed by compound wash out followed by glycine re-application at 5 mins intervals throughout wash time course and measured after 30 mins by two-electrode voltage clamp electrophysiology; assay type: cell-based; parameters: scale not given: the % may be the effect or the level left

| Compound | metabolised at 1 h, 1 µM [1] [%] | t1/2 [2] [min] | t1/2 [3] [min] | metabolised at 4 h, 1000 ng/ml [4] [%] | Imax [5] [%] | Imax [6] [%] | inhibition [7] | IC50 [8] [µM] | IC50 [9] [nM] | Imax [10] [%] | Imax [11] [%] | inhibition [12] | Activity [13] | Activity [14] | Activity [15] | Activity [16] | Activity [17] [%] |
| --- | --- | --- | --- | --- | --- | --- | --- | --- | --- | --- | --- | --- | --- | --- | --- | --- | --- |
| CCCCCCCC/C=C\CCCCCCCC(=O)N[C@@H](CCCCN)C(=O)O.Cl | < 15 | 54 | 86 | < 15 | 62.4 | 82.8 | inactive | > 3 | 25.5 | 86.8 | 30.2 | Active |  |  |  |  |  |
| COc1cc(C(=O)NCC2(N(C)C)CCCC2)cc(OC)c1OCc1ccccc1 |  |  |  |  |  |  |  |  |  | 93 |  |  | Active | Toxic | Toxic | Toxic | 35 |

Source: ChEMBL document CHEMBL4480400, “Development of an N-Acyl Amino Acid That Selectively Inhibits the Glycine Transporter 2 To Produce Analgesia in a Rat Model of Chronic Pain” (J Med Chem, 2019)
